Reference: ChEMBL document CHEMBL5674882, “Benzolactam-related compounds promote apoptosis of HIV-infected human cells via protein kinase C-induced HIV latency reversal” (J Biol Chem, 2019)
Active and inactive are the calls of the source. No cut-off for these calls is given here.

Tests used:
ACH-2 cell line [1] = assay: Induction of apoptosis in human ACH-2 cells assessed as cleaved-PARP level at 10 nM incubated for 24 hrs by flow cytometry (reference value: 1.64%); format: functional
Procedure, shortened: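 Cells fixed, permeabilized, stained on ice with anti-cleaved PARP (Asp-214) mAb; % cleaved-PARP cells by flow cytometry. Means ± S.D. of three independent experiments.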

U1 [2] = assay: Induction of apoptosis in human U1 cells assessed as caspase-3 activation at 10 nM incubated for 24 hrs by flow cytometry (reference value: 1.86%); format: functional
Procedure, shortened: (§1)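 Cells fixed in 1% paraformaldehyde, permeabilized, stained 30 min on ice with anti-active caspase-3 mAb, and analysed by flow cytometry. Three independent experiments.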

U1 [3] = assay: Induction of apoptosis in human U1 cells at 1 uM incubated for 48 hrs after pre-incubated for 2 hrs with 20 uM caspase inhibitor Q-VD-Oph by propidium iodide/annexin-V staining based flow cytometry; format: functional, cell-based
Procedure, shortened: (§2)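 ACH-2 or U1 cells pretreated 2 h with 20 µM pan-caspase inhibitor Q-VD-Oph, then exposed to 1 µM compound for 48 h. Annexin-V/PI staining by flow cytometry; apoptotic proportions compared with and without Q-VD-Oph. Mean ± S.D.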

U1 [4] = assay: Induction of apoptosis in human U1 cells assessed as caspase-3 activation at 10 nM incubated for 24 hrs by flow cytometry; format: functional; procedure, shortened: as §1
ACH-2 cell line [5] = assay: Induction of apoptosis in human ACH-2 cells assessed as caspase-3 activation at 10 nM incubated for 24 hrs by flow cytometry; format: functional; procedure, shortened: as §1
Jurkat = assay: Induction of apoptosis in human Jurkat cells assessed as caspase-3 activation at 10 nM incubated for 24 hrs by flow cytometry; format: functional; procedure, shortened: as §1
U1 [6] = assay: Induction of apoptosis in human U1 cells at 1 uM incubated for 48 hrs by propidium iodide/annexin-V staining based flow cytometry (reference value: 3.16%); format: functional
[7] = molecular target: T1, Protein kinase C (PKC) (Homo sapiens) (UniProt O94806+P41743+P17252+P05129+Q05655+P05771+Q05513+Q02156+P24723+Q15139+Q04759); assay: Induction of apoptosis in CCL19-induced human CD4+ T-cells infected with latent HIV-1 assessed as caspase-3 activation at 100 nM incubated for 48 hrs in presence of 2 uM ionomycin by incubated for 48 hrs by FACS; format: cell-based; settings: CD4+ T cell, filed as activator
Procedure, shortened: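 Latency model: healthy-donor CD4+ T-cells given 100 nM CCL19 for 2 days, infected with HIV-1 NL4-3, kept 5 days in IL-2. Stimulated 2 days with 1 µM drug or 100 nM PMA plus 2 µM ionomycin. Cells fixed and permeabilized, co-stained with anti-p24 and anti-active caspase-3 mAbs; active caspase-3 read by flow cytometry separately in p24+ and p24− cells. Two donors.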

[8] = Induction of apoptosis in human CEM A3.01 cells assessed as caspase-3 activation at 10 nM incubated for 24 hrs by flow cytometry; format: functional; procedure, shortened: as §1
U-937 = assay: Induction of apoptosis in human U-937 cells assessed as caspase-3 activation at 10 nM incubated for 24 hrs by flow cytometry; format: functional; procedure, shortened: as §1
J-Lat 6.3 (Homo sapiens) = assay: Induction of apoptosis in human J-Lat 6.3 cells at 1 uM incubated for 48 hrs after pre-incubated for 2 hrs with 20 uM caspase inhibitor Q-VD-Oph by propidium iodide/annexin-V staining based flow cytometry
J-Lat 6.3 [9] = assay: Induction of apoptosis in human J-Lat 6.3 cells assessed as caspase-3 activation at 10 nM incubated for 24 hrs by flow cytometry (reference value: 2.43%); format: functional; procedure, shortened: as §1
J-Lat 6.3 [10] = assay: Induction of apoptosis in human J-Lat 6.3 cells at 1 uM incubated for 48 hrs by propidium iodide/annexin-V staining based flow cytometry (reference value: 3.16%); format: functional
J-Lat 6.3 [11] = assay: Induction of apoptosis in human J-Lat 6.3 cells assessed as caspase-3 activation at 10 nM incubated for 24 hrs by flow cytometry; format: functional; procedure, shortened: as §1
ACH-2 cell line [12] = assay: Induction of apoptosis in human ACH-2 cells at 1 uM incubated for 48 hrs after pre-incubated for 2 hrs with 20 uM caspase inhibitor Q-VD-Oph by propidium iodide/annexin-V staining based flow cytometry; format: functional, cell-based; procedure, shortened: as §2
ACH-2 cell line [13] = assay: Induction of apoptosis in human ACH-2 cells at 1 uM incubated for 48 hrs by propidium iodide/annexin-V staining based flow cytometry (reference value: 3.16%); format: functional
[14] = molecular target: T1, Protein kinase C (PKC) (Homo sapiens); assay: Activation of PKC in CCL19-induced human CD4+ T-cells infected with latent HIV-1 assessed as reversal of HIV-1 latency by measuring increase in p24 antigen level at 100 nM incubated for 48 hrs in presence of 2 uM ionomycin by chemiluminescent enzyme immunoassay; format: cell-based; settings: CD4+ T cell, filed as activator

For `CCCCCCCCCCCCCC(=O)O[C@@H]1[C@@H](C)[C@@]2(O)[C@@H](C=C(CO)C[C@]3(O)C(=O)C(C)=C[C@@H]23)[C@@H]2C(C)(C)[C@]12OC(C)=O` [PHORBOL MYRISTATE ACETATE], the Activity (ACH-2 cell line [1]) was 21.7%, the Activity (U1 [2]) was 8.06% and the Activity (U1 [3]) was “inactive”. For the same molecule, the Activity (U1 [4]) was 33.6%, the Activity (ACH-2 cell line [5]) was 27% and the Activity (Jurkat) was 2.03%. The Activity (U1 [6]) was 28.7%, the Activity [7] was “Active” and the Activity [8] was 2.39%. The Activity (U-937) was 1.02%, the Activity (J-Lat 6.3 (Homo sapiens)) was “inactive” and the Activity (J-Lat 6.3 [9]) was 19.9%. The Activity (J-Lat 6.3 [10]) was 15.2%, the Activity (J-Lat 6.3 [11]) was 12.9% and the Activity (ACH-2 cell line [12]) was “inactive”. The Activity (ACH-2 cell line [13]) was 40.3% and the Activity [14] was “Active”.
